Common to all, as to details: in vivo
The subject of data set [1] is Rattus norvegicus. Description: AUC (infinity) in BCRP knockout Sprague-Dawley rat treated with loperamide at 10 mg/kg, po by LC-MS/MS analysis. The class given is ADME, organism-based, Plasma. More on the design: time infinity, dose 10 mg/kg, route oral. In short, it runs like this:
(§1)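 Male Sprague-Dawley rats (knockout or wild type matched for age and weight), femoral artery and vein cannulated, at least 2 days recovery. Crossover design: IV bolus 1 mg/kg on day 0 (saline with 0.2 M equivalents HCl), oral gavage 10 mg/kg on day 3 (water with 0.2 M equivalents HCl). Arterial plasma sampled to 24 h (Mdr1a oral arm to 4 h). Analysed by LC-MS/MS and noncompartmental analysis.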

The subject of data set [2] is Rattus norvegicus. The data set is described as follows: Ratio of AUC (0 to 4 hrs) for metabolite to AUC (0 to 4 hrs) for parent compound in MRP2 knockout Sprague-Dawley rat at 10 mg/kg, po by LC-MS/MS analysis. The class given is ADME, organism-based. More on the design: dose 10 mg/kg, route oral.
For data set [3], the system named is Rattus norvegicus. Description: AUC (0 to 4 hrs) in MDR1A knockout Sprague-Dawley rat treated with loperamide at 10 mg/kg, po by LC-MS/MS analysis. It counts as ADME, organism-based, Plasma. More on the design: time < 4 hr, dose 10 mg/kg, route oral.
Data set [4] deals with Rattus norvegicus. The data set is described as follows: Cmax in BCRP knockout Sprague-Dawley rat treated with loperamide at 10 mg/kg, po by LC-MS/MS analysis. More on the design: dose 10 mg/kg, route oral. The class given is ADME, organism-based. In short, it runs like this:
as §1

Data set [5] concerns Rattus norvegicus. The data set is described as follows: AUC (infinity) in wild-type Sprague-Dawley rat treated with loperamide at 10 mg/kg, po by LC-MS/MS analysis. It counts as ADME, organism-based, Plasma. Also noted: time infinity, dose 10 mg/kg, route oral. In short, it runs like this: as §1
Data set [6] deals with Rattus norvegicus. The data set is described as follows: Cmax in wild-type Sprague-Dawley rat treated with loperamide at 10 mg/kg, po by LC-MS/MS analysis. The class given is ADME, organism-based. More on the design: dose 10 mg/kg, route oral. A digest of the protocol: as §1
Data set [7] relates to Rattus norvegicus. The data set is described as follows: Cmax in MRP2 knockout Sprague-Dawley rat treated with loperamide at 10 mg/kg, po by LC-MS/MS analysis. The class given is ADME, organism-based. Also noted: dose 10 mg/kg, route oral. In short, it runs like this:
as §1

For data set [8], the system named is Rattus norvegicus. Description: AUC (infinity) in MRP2 knockout Sprague-Dawley rat treated with loperamide at 10 mg/kg, po by LC-MS/MS analysis. More on the design: time infinity, dose 10 mg/kg, route oral. It counts as ADME, organism-based, Plasma. In short, it runs like this:
as §1

Data set [9] relates to Rattus norvegicus. Description: Cmax in MDR1A knockout Sprague-Dawley rat treated with loperamide at 10 mg/kg, po by LC-MS/MS analysis. Also noted: dose 10 mg/kg, route oral. It counts as ADME, organism-based. In short, it runs like this: as §1
Data set [10] deals with Rattus norvegicus. Description: Ratio of AUC (0 to 4 hrs) for metabolite to AUC (0 to 4 hrs) for parent compound in BCRP knockout Sprague-Dawley rat at 10 mg/kg, po by LC-MS/MS analysis. More on the design: dose 10 mg/kg, route oral. It counts as ADME, organism-based.
Data set [11] concerns Rattus norvegicus. Description: Ratio of AUC (0 to 4 hrs) for metabolite to AUC (0 to 4 hrs) for parent compound in MDR1A knockout Sprague-Dawley rat at 10 mg/kg, po by LC-MS/MS analysis. The class given is ADME, organism-based. More on the design: dose 10 mg/kg, route oral.
Data set [12] relates to Rattus norvegicus. Description: AUC (0 to 4 hrs) in wild-type Sprague-Dawley rat treated with loperamide at 10 mg/kg, po by LC-MS/MS analysis. The class given is ADME, organism-based, Plasma. Also noted: time < 4 hr, dose 10 mg/kg, route oral.
Data set [13] deals with Rattus norvegicus. The data set is described as follows: Ratio of AUC (0 to 4 hrs) for metabolite to AUC (0 to 4 hrs) for parent compound in wild-type Sprague-Dawley rat at 10 mg/kg, po by LC-MS/MS analysis. It counts as ADME, organism-based. More on the design: dose 10 mg/kg, route oral.

The results in this text go back to ChEMBL document CHEMBL3526049 (Drug Metab Dispos, 2012).

In the case of `CNC(=O)C(CCN1CCC(O)(c2ccc(Cl)cc2)CC1)(c1ccccc1)c1ccccc1`, the AUC in the data set on Rattus norvegicus [1] worked out at 3256 ng.Eq.hr/ml; in the data set with Rattus norvegicus [3], 635 ng.Eq.hr/ml; in the data set on Rattus norvegicus [5], 1875 ng.Eq.hr/ml; with Rattus norvegicus [8] it was 3658 ng.Eq/ml; in the data set with Rattus norvegicus [12], 427 ng.Eq.hr/ml. Further, the “Ratio AUC” value amounted to 3.5 in the data set with Rattus norvegicus [2], 3.3 in the data set with Rattus norvegicus [10], 1 in the data set with Rattus norvegicus [11] and 2.3 with Rattus norvegicus [13]. The Cmax turned out to be 150 ng.Eq/ml in the data set on Rattus norvegicus [4], 158 ng.Eq/ml in the data set with Rattus norvegicus [6], 109 ng.Eq/ml with Rattus norvegicus [7] and 193 ng.Eq/ml with Rattus norvegicus [9].
